Measured values published in ChEMBL document CHEMBL4732081, “Development of prohibitin ligands against osteoporosis” (Eur J Med Chem, 2021).
The source made the active and inactive calls. The rule behind the calls is not given here.

Columns and labels:
[1] = Inhibition of osteoclastogenesis in human […] CD14+ pre-osteoclasts assessed as blocked of osteoclast differentiation in presence of M-CSF and RANKL at 10 uM measured after 11 days by TRAP staining method relative to control; assay type: functional; conditions: 264 h, time 11 day
Summary of the method: (§1)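 Human CD14+ cells came from donor PBMCs by Ficoll centrifugation (500g, 25 min) and CD14 microbead MACS selection. They were seeded at 45 x 10^4 cells/well in α-MEM, 10% FCS, 25 ng/ml hM-CSF. From day 3, medium with 25 ng/ml hM-CSF and 100 ng/ml hRANKL ± compound was changed twice weekly; about 11 days. TRAP-stained multinucleated cells were counted, as % vs RANKL positive control. Monocyte lots differed between series.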

[2] = Inhibition of osteoclastogenesis in human bone marrow derived CD14+ pre-osteoclasts assessed as blocked of osteoclast differentiation in presence of M-CSF and RANKL at 5 uM measured after 11 days by TRAP staining method relative to control; assay type: functional; conditions: 264 h, time 11 day; summary of the method: as §1
[3] = Inhibition of osteoclastogenesis in human bone marrow derived CD14+ pre-osteoclasts assessed as blocked of osteoclast differentiation in presence of M-CSF and RANKL at 1 uM measured after 11 days by TRAP staining method relative to control; assay type: functional; conditions: 264 h, time 11 day; summary of the method: as §1
Monocyte [4] = assay: Effect on p38 expression in human M-CSF treated human bone marrow derived CD14+ monocytes at 10 uM preincubated for 4 hrs followed by IL-6 stimulation and measured after 15 mins by Western blot assay; assay type: functional, tissue-based; conditions: time 4.25 hrs
Summary of the method: (§2)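 Human CD14+ monocytes were cultured 3 days with 25 ng/ml M-CSF. They were then treated with vehicle or 10 µM compound for 4 h without FBS and M-CSF, and stimulated with IL-6 (25 ng/mL) for 15 min. Equal-protein lysates were run on SDS-PAGE and transferred to PVDF. Blots were probed overnight at 4°C with primary antibodies, with fluorescent secondary detection.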

[5] = molecular target: MAP kinase p38 (Homo sapiens) (UniProt O15264+Q15759+Q16539+P53778); assay: Effect on p38 phosphorylation in human M-CSF treated human bone marrow derived CD14+ monocytes at 10 uM preincubated for 4 hrs followed by IL-6 stimulation and measured after 15 mins by Western blot assay; conditions: Monocyte, time 4.25 hrs; summary of the method: as §2
Monocyte [6] = assay: Effect on ERK expression in human M-CSF treated human bone marrow derived CD14+ monocytes at 10 uM preincubated for 4 hrs followed by IL-6 stimulation and measured after 15 mins by Western blot assay; assay type: functional; conditions: time 4.25 hrs; summary of the method: as §2
Monocyte [7] = assay: Effect on ERK phosphorylation in human M-CSF treated human bone marrow derived CD14+ monocytes at 10 uM preincubated for 4 hrs followed by IL-6 stimulation and measured after 15 mins by Western blot assay; conditions: time 4.25 hrs; summary of the method: as §2
[8] = molecular target: Signal transducer and activator of transcription 3 (Homo sapiens) (UniProt P40763); assay: Inhibition of STAT3 phosphorylation at Ser-727 in human M-CSF treated human bone marrow derived CD14+ monocytes at 10 uM preincubated for 4 hrs followed by IL-6 stimulation and measured after 15 mins by Western blot assay; conditions: Monocyte, time 4.25 hrs; summary of the method: as §2
Monocyte [9] = assay: Inhibition of osteoclastogenesis in human bone marrow derived CD14+ monocytes assessed as decrease in RANKL-induced Cathepsin K mRNA expression at 1 to 10 uM measured after 4 days by qRT-PCR method; assay type: functional; conditions: dose 1-10 µM, time 4.0 day
Summary of the method: (§3)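 CD14+ cells were seeded and, from day 3, treated with 25 ng/ml hM-CSF and 100 ng/ml hRANKL ± compound for 4 days. Target mRNA was measured by qRT-PCR, normalized to GAPDH, with comparative Ct quantification. Each assay was performed in triplicate.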

Monocyte [10] = assay: Inhibition of osteoclastogenesis in human bone marrow derived CD14+ monocytes assessed as decrease in RANKL-induced TRAP mRNA expression at 1 to 10 uM measured after 4 days by qRT-PCR method; assay type: functional; conditions: dose 1-10 µM, time 4.0 day; summary of the method: as §3
Monocyte [11] = assay: Inhibition of osteoclastogenesis in human bone marrow derived CD14+ monocytes assessed as decrease in RANKL-induced NFATc1 mRNA expression at 1 to 10 uM measured after 4 days by qRT-PCR method; assay type: functional; conditions: dose 1-10 µM, time 4.0 day; summary of the method: as §3
[12] = Cytotoxicity against human bone marrow derived CD14+ pre-osteoclasts upto 10 uM; assay type: tissue-based; conditions: osteoclast

Signal transducer and activator of transcription 3 (Homo sapiens), sequence (P40763 whole entry): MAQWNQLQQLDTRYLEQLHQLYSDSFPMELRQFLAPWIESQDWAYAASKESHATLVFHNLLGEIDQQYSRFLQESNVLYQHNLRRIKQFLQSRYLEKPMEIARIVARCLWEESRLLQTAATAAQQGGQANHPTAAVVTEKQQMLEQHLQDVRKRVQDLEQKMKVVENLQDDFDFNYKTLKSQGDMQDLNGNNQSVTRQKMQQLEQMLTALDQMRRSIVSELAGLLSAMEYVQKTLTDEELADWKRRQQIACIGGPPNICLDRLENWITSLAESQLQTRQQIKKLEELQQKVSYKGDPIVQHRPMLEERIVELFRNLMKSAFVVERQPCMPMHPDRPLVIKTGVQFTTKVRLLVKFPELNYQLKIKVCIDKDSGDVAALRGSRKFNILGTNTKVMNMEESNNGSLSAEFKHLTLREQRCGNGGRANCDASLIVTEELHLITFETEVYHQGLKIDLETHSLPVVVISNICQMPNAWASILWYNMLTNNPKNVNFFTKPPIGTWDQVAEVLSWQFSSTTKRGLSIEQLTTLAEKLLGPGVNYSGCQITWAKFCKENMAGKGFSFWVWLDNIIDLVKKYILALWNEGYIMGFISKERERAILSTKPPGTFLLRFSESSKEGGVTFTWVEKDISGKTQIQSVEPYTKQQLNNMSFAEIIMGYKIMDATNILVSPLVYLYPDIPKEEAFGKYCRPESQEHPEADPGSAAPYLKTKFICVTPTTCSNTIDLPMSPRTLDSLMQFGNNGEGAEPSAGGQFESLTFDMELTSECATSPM

SMILES | inhibition at 10 µM [1] | inhibition at 5 µM [2] | inhibition at 1 µM [3] | also measured
COc1ccc(S(=O)(=O)/N=C(\CC2CCCCC2)N2[C@H](C)CCC[C@@H]2C)cc1 | 98% | 62% | – | –
C[C@@H]1CCC[C@H](C)N1/C(CC1CCCCC1)=N/S(=O)(=O)c1cccnc1 | 56.1% | – | -23.6% | –
COc1ccc(S(=O)(=O)/N=C(\CC2CCCCC2)N(C(C)C)C2CCCC2)cc1 | 99% | 26% | -86% | –
C[C@@H]1CCC[C@H](C)N1/C(CC1CCCCC1)=N/S(=O)(=O)C(F)(F)F | 96.1% | – | -1.1% | –
Cc1ccc(S(=O)(=O)/N=C(\C=C2CCCCC2)N2[C@H](C)CCC[C@@H]2C)cc1 | 23.3% | – | 25.5% | –
Cc1ccc(S(=O)(=O)/N=C(\C2CCCCC2)N2[C@H](C)CCC[C@@H]2C)cc1 | 24.1% | – | 22.8% | –
Cc1ccc(S(=O)(=O)/N=C2\CCCCCN2C(C)C)cc1 | 39.3% | – | 27.1% | –
C[C@@H]1CCC[C@H](C)N1/C(CC1CCCCC1)=N/S(=O)(=O)N(C)C | 68.4% | – | 11.8% | –
CCCCC/C(=N\S(=O)(=O)c1ccc(C)cc1)N1[C@H](C)CCC[C@@H]1C | 99.8% | – | 20.9% | –
COc1ccc(S(=O)(=O)/N=C(\CC2CCCCC2)N(C(C)C)C2CCCCCC2)cc1 | 99% | 74% | -6% | –
Cc1ccc(S(=O)(=O)/N=C(\CC2CCCCC2)N2CCCC3CCCCC32)cc1 (centres undefined) | 78.9% | – | 33.1% | –
C[C@@H]1CCC[C@H](C)N1/C(CC1CCCCC1)=N/S(=O)(=O)c1ccccn1 | 44.9% | – | -20.2% | –
CC(C)S(=O)(=O)/N=C(\CC1CCCCC1)N1[C@H](C)CCC[C@@H]1C | 12.6% | – | 1.6% | –
COc1ccc(S(=O)(=O)/N=C(\CC2CCCCC2)N(C(C)C)C2CCOCC2)cc1 | 39% | 28% | -14% | –
Cc1ccc(S(=O)(=O)/N=C(\CC2CCCC2)N2[C@H](C)CCC[C@@H]2C)cc1 | 91.5% | – | 32.7% | –
COc1ccc(S(=O)(=O)/N=C(\CC2CCCCC2)N(C(C)C)C2CCSCC2)cc1 | 93% | 53% | -10% | –
Cc1ccc(S(=O)(=O)/N=C(\CC2CCCCC2)N2[C@H](C)CCC[C@@H]2C)cc1 | 97.9% | 72% | 35% | Activity (Monocyte [4]): inactive; Activity [5]: inactive; Activity (Monocyte [6]): inactive; Activity (Monocyte [7]): inactive; inhibition [8]: Active; inhibition (Monocyte [9]): Active; inhibition (Monocyte [10]): Active; inhibition (Monocyte [11]): Active
COc1ccc(S(=O)(=O)/N=C(\CC2CCCCC2)N(C(C)C)C2CCCCCCC2)cc1 | 100% | 88% | 5% | Activity [12]: Toxic
Cc1ccc(S(=O)(=O)/N=C2\CCCCN2C(C)C)cc1 | 6.1% | – | 27.9% | –
COc1ccc(S(=O)(=O)/N=C(\CC2CCCCC2)N2CCCCCC2)cc1 | 88% | 49% | -30% | –
CCCCC1CCCN(C(C)C)/C1=N/S(=O)(=O)c1ccc(C)cc1 (centres undefined) | 80.6% | – | 31.9% | –
CCCCC1CCCCN(C(C)C)/C1=N/S(=O)(=O)c1ccc(C)cc1 (centres undefined) | 90.1% | – | 12.1% | –
C[C@@H]1CCC[C@H](C)N1/C(CC1CCCCC1)=N/S(=O)(=O)C[C@@]12CCC(CC1=O)C2(C)C | 57.5% | – | -1.5% | –
C[C@@H]1CCC[C@H](C)N1/C(CC1CCCCC1)=N/S(=O)(=O)c1ccccc1 | 97.9% | – | 3.3% | –
